Experimental data from ChEMBL document CHEMBL4689842, “EUbOPEN Chemogenomics Library wave 1” (2021).

Test system: HEK-293T
Experiment: Multiplex assay against HEK293T;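 for Population Tubulin-Different-Phenotype (%): share of the cells with healthy nuclei that show this phenotype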
Assay type: toxicity, cell-based
Settings: human
Outline: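 Values for tubulin, mitochondrial-mass and membrane-permeability phenotypes are per cents of cells with healthy nuclei. These cells were identified by CellPathfinder machine-learning gating of live cells that had been stained at seeding with Hoechst33342, BioTracker Green Microtubule Cytoskeleton Dye, MitoTracker Red and Annexin V Alexa Fluor 680 and imaged on a CQ1 microscope at 37°C and 5% CO2 after compound addition. The gating first set Hoechst high-intensity objects apart from normal cells, then split normal cells into healthy, pyknosed or fragmented nuclei, and pyknosed cells into mitotic or apoptotic.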

[1] = 12 h, 1 µM, compound concentration 1 uM, replicate 1
[2] = 12 h, 1 µM, compound concentration 1 uM, replicate 2
[3] = 12 h, 10 µM, compound concentration 10 uM, replicate 1
[4] = 12 h, 10 µM, compound concentration 10 uM, replicate 2
[5] = 24 h, 1 µM, compound concentration 1 uM, replicate 1
[6] = 24 h, 1 µM, compound concentration 1 uM, replicate 2
[7] = 24 h, 10 µM, compound concentration 10 uM, replicate 1
[8] = 24 h, 10 µM, compound concentration 10 uM, replicate 2
[9] = 48 h, 1 µM, compound concentration 1 uM, replicate 1
[10] = 48 h, 1 µM, compound concentration 1 uM, replicate 2
[11] = 48 h, 10 µM, compound concentration 10 uM, replicate 1
[12] = 48 h, 10 µM, compound concentration 10 uM, replicate 2

**Q.** How did the “Population Apoptotic (%)” value [1] turn out when `O=C1NCN(c2ccccc2)C12CCN(CCCOc1ccc(F)cc1)CC2` [SPIRAMIDE] was run?
**A.** 41%

**Q.** What about the “Population Fragmented Nuclei (%)” value [1] of the same compound?
**A.** 15%

**Q.** And the “Population Hoechst High Intensity Objects (%)” value [1]?
**A.** 12%

**Q.** What about the “Population Membrane Permeable-Phenotype (%)” value [1] of the same compound?
**A.** 4%

**Q.** What about the “Population Mitochondria Different-Phenotype (%)” value [1] of the same compound?
**A.** 81%

**Q.** What about the “Population Mitotic Cells (%)” value [1] of the same compound?
**A.** 58%

**Q.** And the “Population Normal (%)” value [1]?
**A.** 87%

**Q.** And the “Population Pyknosed Nuclei (%)” value [1]?
**A.** 45%

**Q.** And the “Population Tubulin-Different-Phenotype (%)” value [1]?
**A.** 35%

**Q.** What about the “Total Cell Count” value [1] of the same compound?
**A.** 216

**Q.** And the “Population Apoptotic (%)” value [2]?
**A.** 11%

**Q.** What about the “Population Fragmented Nuclei (%)” value [2] of the same compound?
**A.** 10%

**Q.** What about the “Population Healthy Nuclei (%)” value [2] of the same compound?
**A.** 38%

**Q.** And the “Population Hoechst High Intensity Objects (%)” value [2]?
**A.** 7%

**Q.** And the “Population Membrane Permeable-Phenotype (%)” value [2]?
**A.** 12%

**Q.** And the “Population Mitochondria Different-Phenotype (%)” value [2]?
**A.** 11%

**Q.** And the “Population Mitotic Cells (%)” value [2]?
**A.** 88%

**Q.** And the “Population Normal (%)” value [2]?
**A.** 92%

**Q.** And the “Population Pyknosed Nuclei (%)” value [2]?
**A.** 50%

**Q.** What about the “Population Tubulin-Different-Phenotype (%)” value [2] of the same compound?
**A.** 20%

**Q.** And the “Total Cell Count” value [2]?
**A.** 179

**Q.** And the “Population Apoptotic (%)” value [3]?
**A.** 66%

**Q.** What about the “Population Fragmented Nuclei (%)” value [3] of the same compound?
**A.** 16%

**Q.** What about the “Population Healthy Nuclei (%)” value [3] of the same compound?
**A.** 13%

**Q.** What about the “Population Hoechst High Intensity Objects (%)” value [3] of the same compound?
**A.** 17%

**Q.** What about the “Population Membrane Permeable-Phenotype (%)” value [3] of the same compound?
**A.** 0%

**Q.** What about the “Population Mitochondria Different-Phenotype (%)” value [3] of the same compound?
**A.** 95%

**Q.** And the “Population Mitotic Cells (%)” value [3]?
**A.** 33%

**Q.** And the “Population Normal (%)” value [3]?
**A.** 82%

**Q.** What about the “Population Pyknosed Nuclei (%)” value [3] of the same compound?
**A.** 70%

**Q.** And the “Population Tubulin-Different-Phenotype (%)” value [3]?
**A.** 95%

**Q.** And the “Total Cell Count” value [3]?
**A.** 210

**Q.** What about the “Population Apoptotic (%)” value [4] of the same compound?
**A.** 19%

**Q.** What about the “Population Fragmented Nuclei (%)” value [4] of the same compound?
**A.** 3%

**Q.** And the “Population Healthy Nuclei (%)” value [4]?
**A.** 34%

**Q.** And the “Population Hoechst High Intensity Objects (%)” value [4]?
**A.** 2%

**Q.** And the “Population Membrane Permeable-Phenotype (%)” value [4]?
**A.** 7%

**Q.** What about the “Population Mitochondria Different-Phenotype (%)” value [4] of the same compound?
**A.** 55%

**Q.** What about the “Population Mitotic Cells (%)” value [4] of the same compound?
**A.** 80%

**Q.** What about the “Population Normal (%)” value [4] of the same compound?
**A.** 97%

**Q.** What about the “Population Pyknosed Nuclei (%)” value [4] of the same compound?
**A.** 62%

**Q.** And the “Population Tubulin-Different-Phenotype (%)” value [4]?
**A.** 46%

**Q.** What about the “Total Cell Count” value [4] of the same compound?
**A.** 194

**Q.** And the “Population Apoptotic (%)” value [5]?
**A.** 50%

**Q.** And the “Population Fragmented Nuclei (%)” value [5]?
**A.** 13%

**Q.** What about the “Population Healthy Nuclei (%)” value [5] of the same compound?
**A.** 57%

**Q.** And the “Population Hoechst High Intensity Objects (%)” value [5]?
**A.** 10%

**Q.** What about the “Population Membrane Permeable-Phenotype (%)” value [5] of the same compound?
**A.** 0%

**Q.** What about the “Population Mitochondria Different-Phenotype (%)” value [5] of the same compound?
**A.** 66%

**Q.** And the “Population Mitotic Cells (%)” value [5]?
**A.** 50%

**Q.** And the “Population Normal (%)” value [5]?
**A.** 89%

**Q.** And the “Population Pyknosed Nuclei (%)” value [5]?
**A.** 28%

**Q.** What about the “Population Tubulin-Different-Phenotype (%)” value [5] of the same compound?
**A.** 34%

**Q.** And the “Total Cell Count” value [5]?
**A.** 248

**Q.** And the “Population Apoptotic (%)” value [6]?
**A.** 6%

**Q.** And the “Population Fragmented Nuclei (%)” value [6]?
**A.** 8%

**Q.** And the “Population Healthy Nuclei (%)” value [6]?
**A.** 61%

**Q.** What about the “Population Hoechst High Intensity Objects (%)” value [6] of the same compound?
**A.** 3%

**Q.** And the “Population Membrane Permeable-Phenotype (%)” value [6]?
**A.** 6%

**Q.** What about the “Population Mitochondria Different-Phenotype (%)” value [6] of the same compound?
**A.** 17%

**Q.** And the “Population Mitotic Cells (%)” value [6]?
**A.** 93%

**Q.** And the “Population Normal (%)” value [6]?
**A.** 96%

**Q.** What about the “Population Pyknosed Nuclei (%)” value [6] of the same compound?
**A.** 30%

**Q.** What about the “Population Tubulin-Different-Phenotype (%)” value [6] of the same compound?
**A.** 29%

**Q.** What about the “Total Cell Count” value [6] of the same compound?
**A.** 207

**Q.** What about the “Population Apoptotic (%)” value [7] of the same compound?
**A.** 69%

**Q.** And the “Population Fragmented Nuclei (%)” value [7]?
**A.** 17%

**Q.** And the “Population Healthy Nuclei (%)” value [7]?
**A.** 19%

**Q.** What about the “Population Hoechst High Intensity Objects (%)” value [7] of the same compound?
**A.** 17%

**Q.** And the “Population Membrane Permeable-Phenotype (%)” value [7]?
**A.** 5%

**Q.** And the “Population Mitochondria Different-Phenotype (%)” value [7]?
**A.** 97%

**Q.** What about the “Population Mitotic Cells (%)” value [7] of the same compound?
**A.** 30%

**Q.** And the “Population Normal (%)” value [7]?
**A.** 82%

**Q.** And the “Population Pyknosed Nuclei (%)” value [7]?
**A.** 62%

**Q.** What about the “Population Tubulin-Different-Phenotype (%)” value [7] of the same compound?
**A.** 100%

**Q.** And the “Total Cell Count” value [7]?
**A.** 231

**Q.** What about the “Population Apoptotic (%)” value [8] of the same compound?
**A.** 21%

**Q.** And the “Population Fragmented Nuclei (%)” value [8]?
**A.** 3%

**Q.** What about the “Population Healthy Nuclei (%)” value [8] of the same compound?
**A.** 54%

**Q.** What about the “Population Hoechst High Intensity Objects (%)” value [8] of the same compound?
**A.** 1%

**Q.** What about the “Population Membrane Permeable-Phenotype (%)” value [8] of the same compound?
**A.** 2%

**Q.** What about the “Population Mitochondria Different-Phenotype (%)” value [8] of the same compound?
**A.** 59%

**Q.** And the “Population Mitotic Cells (%)” value [8]?
**A.** 78%

**Q.** And the “Population Normal (%)” value [8]?
**A.** 98%

**Q.** What about the “Population Pyknosed Nuclei (%)” value [8] of the same compound?
**A.** 42%

**Q.** What about the “Population Tubulin-Different-Phenotype (%)” value [8] of the same compound?
**A.** 59%

**Q.** What about the “Total Cell Count” value [8] of the same compound?
**A.** 256

**Q.** And the “Population Apoptotic (%)” value [9]?
**A.** 35%

**Q.** And the “Population Fragmented Nuclei (%)” value [9]?
**A.** 10%

**Q.** And the “Population Healthy Nuclei (%)” value [9]?
**A.** 77%

**Q.** What about the “Population Hoechst High Intensity Objects (%)” value [9] of the same compound?
**A.** 7%

**Q.** And the “Population Membrane Permeable-Phenotype (%)” value [9]?
**A.** 1%

**Q.** And the “Population Mitochondria Different-Phenotype (%)” value [9]?
**A.** 26%

**Q.** And the “Population Mitotic Cells (%)” value [9]?
**A.** 64%

**Q.** And the “Population Normal (%)” value [9]?
**A.** 92%

**Q.** What about the “Population Pyknosed Nuclei (%)” value [9] of the same compound?
**A.** 12%

**Q.** What about the “Population Tubulin-Different-Phenotype (%)” value [9] of the same compound?
**A.** 22%

**Q.** What about the “Total Cell Count” value [9] of the same compound?
**A.** 484

**Q.** What about the “Population Apoptotic (%)” value [10] of the same compound?
**A.** 8%

**Q.** And the “Population Fragmented Nuclei (%)” value [10]?
**A.** 4%

**Q.** What about the “Population Healthy Nuclei (%)” value [10] of the same compound?
**A.** 82%

**Q.** What about the “Population Hoechst High Intensity Objects (%)” value [10] of the same compound?
**A.** 2%

**Q.** What about the “Population Membrane Permeable-Phenotype (%)” value [10] of the same compound?
**A.** 7%

**Q.** And the “Population Mitochondria Different-Phenotype (%)” value [10]?
**A.** 7%

**Q.** And the “Population Mitotic Cells (%)” value [10]?
**A.** 91%

**Q.** What about the “Population Normal (%)” value [10] of the same compound?
**A.** 97%

**Q.** And the “Population Pyknosed Nuclei (%)” value [10]?
**A.** 13%

**Q.** And the “Population Tubulin-Different-Phenotype (%)” value [10]?
**A.** 20%

**Q.** And the “Total Cell Count” value [10]?
**A.** 363

**Q.** And the “Population Apoptotic (%)” value [11]?
**A.** 59%

**Q.** And the “Population Fragmented Nuclei (%)” value [11]?
**A.** 17%

**Q.** And the “Population Healthy Nuclei (%)” value [11]?
**A.** 30%

**Q.** What about the “Population Hoechst High Intensity Objects (%)” value [11] of the same compound?
**A.** 18%

**Q.** What about the “Population Membrane Permeable-Phenotype (%)” value [11] of the same compound?
**A.** 0%

**Q.** And the “Population Mitochondria Different-Phenotype (%)” value [11]?
**A.** 98%

**Q.** What about the “Population Mitotic Cells (%)” value [11] of the same compound?
**A.** 40%

**Q.** What about the “Population Normal (%)” value [11] of the same compound?
**A.** 81%

**Q.** What about the “Population Pyknosed Nuclei (%)” value [11] of the same compound?
**A.** 51%

**Q.** And the “Population Tubulin-Different-Phenotype (%)” value [11]?
**A.** 89%

**Q.** What about the “Total Cell Count” value [11] of the same compound?
**A.** 227

**Q.** What about the “Population Apoptotic (%)” value [12] of the same compound?
**A.** 21%

**Q.** What about the “Population Fragmented Nuclei (%)” value [12] of the same compound?
**A.** 4%

**Q.** And the “Population Healthy Nuclei (%)” value [12]?
**A.** 77%

**Q.** What about the “Population Hoechst High Intensity Objects (%)” value [12] of the same compound?
**A.** 4%

**Q.** And the “Population Membrane Permeable-Phenotype (%)” value [12]?
**A.** 1%

**Q.** What about the “Population Mitochondria Different-Phenotype (%)” value [12] of the same compound?
**A.** 29%

**Q.** And the “Population Mitotic Cells (%)” value [12]?
**A.** 78%

**Q.** What about the “Population Normal (%)” value [12] of the same compound?
**A.** 95%

**Q.** What about the “Population Pyknosed Nuclei (%)” value [12] of the same compound?
**A.** 17%

**Q.** And the “Population Tubulin-Different-Phenotype (%)” value [12]?
**A.** 44%

**Q.** And the “Total Cell Count” value [12]?
**A.** 383
